Results on 13 molecules are retold here after ChEMBL document CHEMBL3994594, “Angiogenesis Inhibitors and Anti-Inflammatory Agents from Phoma sp. NTOU4195” (J Nat Prod, 2016).

The source made the active and inactive calls. The calls are words filed in the database; no cut-off is given here. A value given as a limit tells only on which side of the number the result lay.

Data set [1] concerns RAW264.7. Kind of data set: Antiinflammatory activity in mouse RAW264.7 cells assessed as inhibition of LPS-stimulated nitric oxide production at 100 uM compound treated prior to LPS challenge by Griess assay. It is filed as functional. The method, boiled down: (§1)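 RAW264.7 grown to confluence (24 h, DMEM 10% FBS), then serum-free DMEM 4 h for quiescence. Compounds added before LPS (200 ng/mL). Nitrite in medium read spectrophotometrically by Griess reaction. Percent inhibition calculated versus vehicle plus LPS; Emax is inhibition at 100 μM, IC50 the concentration giving 50% of Emax; n = 4−6.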

A short description of data set [2]: Antiangiogenic activity in CD34-positive human EPC assessed as inhibition of tube formation on matrigel after 24 hrs by inverted phase-contrast microscopy. The data set is classed as functional, cell-based. The method in brief: (§2)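 Human CD34+ EPCs (from PBMCs, MACS bead separation) maintained on 1% gelatin in MV2 medium with 20% FBS. Matrigel polymerized 30 min at 37 °C; 6 × 10^4 cells/well seeded in MV2 with 2% FBS plus compound, 24 h at 37 °C. Tube length measured in three random fields per well, expressed against DMSO control; IC50 derived from this.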

Data set [3] has as its system RAW264.7. Kind of data set: Antiinflammatory activity in mouse RAW264.7 cells assessed as inhibition of LPS-stimulated nitric oxide production compound treated prior to LPS challenge by Griess assay. It is filed as functional, cell-based. The method, boiled down:
as §1

Data set [4] in a line: Cytotoxicity against mouse RAW264.7 cells assessed as cell viability by AlamarBlue assay. The data set is classed as cell-based. On the set-up: concentration or dose not given beside the values. The conditions noted are these: read-out: Activity. The method in brief:
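RAW264.7 macrophages exposed to compounds at up to 100 μM under the NO-assay conditions; viability read by AlamarBlue.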

Data set [5] is described as follows: Cytotoxicity against CD34-positive human EPC at 20 uM after 24 hrs by LDH release assay. It is filed as cell-based. The method in brief: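 EPCs seeded at 5 × 10^3 cells/well, treated 24 h in MV2 medium with 2% FBS containing compound at 20 μM. LDH release taken as medium LDH activity relative to cell-lysate LDH activity. Mean ± SEM of three independent experiments.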

For a further data set, the system named is EPC. Nature of the data set: Antiangiogenic activity in CD34-positive human EPC assessed as inhibition of tube formation on matrigel at 10 uM after 24 hrs by inverted phase-contrast microscopy. The data set is classed as functional, cell-based. The method, boiled down: as §2

In the case of `CC/C=C\[C@H](O)[C@H](O)C1=C(C)C(=O)[C@]2(O1)C(=O)N[C@](OC)(C(=O)c1ccccc1)[C@H]2O`, the maximum response (Emax) at 100 µM with RAW264.7 [1] was 78.2%. Besides, the IC50 is above 20 µM in data set [2] and 40.6 µM in the data set with RAW264.7 [3]. For the same molecule, the viability in data set [4] was 100%.

Take `CC/C=C\[C@H](O)[C@H](O)C1=C(C)C(=O)[C@]2(O1)C(=O)N[C@@](OC)(C(=O)c1ccccc1)[C@@H]2O` [PSEUROTIN A]: the Emax at 100 µM with RAW264.7 [1] came to 38.8%. The IC50 in data set [2] is above 20 µM; in the data set with RAW264.7 [3], above 100 µM. In data set [4], the viability was 103%.

Consider `CO[C@H]1[C@@H](OC(=O)/C=C/[C@H]2O[C@@H]2C)CC[C@@]2(O)CO[C@@](C)(C(O)CC=C(C)C)[C@H]12` (stereo partly drawn), for which the Emax at 100 µM in the data set with RAW264.7 [1] was determined as 93.4%. Also, the results for the IC50 (in data set [2]; in the data set with RAW264.7 [3]) were 16.2 µM and 22.8 µM, respectively. For the same molecule, the viability in data set [4] was 92.2%. The Activity result in data set [5] is reported as “Non-Toxic”. For the same molecule, in the data set on EPC, the inhibition result was “Active”.

Consider `CNC(=O)c1cc(Oc2ccc(NC(=O)Nc3ccc(Cl)c(C(F)(F)F)c3)cc2)ccn1` [SORAFENIB], for which the IC50 in data set [2] is 3.6 µM.

Turning to `C=C1CC[C@H](OC(=O)/C=C/[C@@H](O)[C@H](C)O)[C@H](OC)[C@H]1[C@@]1(C)O[C@H]1CC=C(C)C`, the Emax at 100 µM in the data set with RAW264.7 [1] was found to be 80.8%. The IC50 in data set [2] amounted to 19.2 µM; in the data set with RAW264.7 [3] it was 35.4 µM. Moreover, the viability in data set [4] amounted to 93%. Also, the Activity result in data set [5] was “Non-Toxic”. Besides, the inhibition entry in the data set with EPC was “Active”.

Take `N=C(NCCC[C@H](N)C(=O)O)N[N+](=O)[O-]` [NITROARGININE]: the Emax at 100 µM with RAW264.7 [1] amounted to 42.1%. In addition, in the data set on RAW264.7 [3], the IC50 was 144 µM. Moreover, the viability in data set [4] stood at 102%.

Consider `CO[C@H]1[C@@H](OC(=O)/C=C/[C@@H](O)[C@H](C)O)CC[C@@](O)(CCl)[C@@H]1[C@]1(C)O[C@H]1CC=C(C)C`, for which the Emax at 100 µM in the data set with RAW264.7 [1] came to 87.9%. For the same molecule, the IC50 in data set [2] was 8.1 µM; with RAW264.7 [3], 19.3 µM. Besides, the viability in data set [4] was determined as 99.2%. In addition, in data set [5], the Activity result is given as “Non-Toxic”. In addition, in the data set with EPC, the inhibition entry was “Active”.

As for `CC/C=C\[C@H](O)[C@H](O)C1=C(C)C(=O)[C@]2(O1)C(=O)N[C@@](OC)(C(=O)c1ccccc1)[C@H]2O`, the Emax at 100 µM with RAW264.7 [1] turned out to be 67.2%. Besides, the IC50 was above 20 µM in data set [2] and 62.5 µM with RAW264.7 [3]. Also, in data set [4], the viability came to 99.3%.

With `CC/C(O)=C/C=C(\O)C1=C(C)C(=O)[C@@]2(O1)C(=O)N[C@](OC)(C(=O)c1ccccc1)[C@H]2O`, the Emax at 100 µM in the data set with RAW264.7 [1] is 63.1%. For the same molecule, the results for the IC50 (in data set [2]; in the data set on RAW264.7 [3]) were 16.7 µM and 57 µM, respectively. Further, the viability in data set [4] stood at 97.6%. Moreover, the Activity entry in data set [5] was “Non-Toxic”. In addition, the inhibition entry in the data set on EPC was “Active”.

In the case of `N=C(N)NN` [PIMAGEDINE], the Emax at 100 µM in the data set on RAW264.7 [1] was 83.7%. Also, in the data set with RAW264.7 [3], the IC50 stood at 24.7 µM. In addition, the viability in data set [4] amounted to 99.2%.

`CO[C@H]1[C@@H](OC(=O)/C=C/[C@H]2O[C@H]2C)CC[C@@](O)(CCl)[C@@H]1[C@]1(C)O[C@H]1CC=C(C)C`: in the data set on RAW264.7 [1], the Emax at 100 µM is 100%. For the same molecule, the half-inhibitory concentration (IC50) in data set [2] is above 20 µM; in the data set on RAW264.7 [3], 13.5 µM. Moreover, in data set [4], the viability amounted to 101%. Also, the Activity entry in data set [5] is “Non-Toxic”.

Regarding `CO[C@H]1[C@@H](OC(=O)/C=C/[C@@H](O)[C@H](C)O)CC[C@@]2(CO2)[C@@H]1[C@@]1(C)O[C@H]1CC=C(C)C`, the Emax at 100 µM in the data set on RAW264.7 [1] is 100%. The figures for the IC50 (in data set [2]; with RAW264.7 [3]) were 18.4 µM and 20.6 µM, respectively. For the same molecule, the viability in data set [4] stood at 97.6%.

Take `CO[C@H]1[C@@H](OC(=O)/C=C/[C@H]2O[C@H]2C)CC[C@@]2(CO2)[C@@H]1[C@]1(C)O[C@H]1CC=C(C)C`: the Emax at 100 µM in the data set with RAW264.7 [1] was determined as 100%. In addition, the IC50 in data set [2] stood at 17.8 µM; in the data set with RAW264.7 [3], 8.8 µM. Further, the viability in data set [4] is 98.7%. Besides, the Activity entry in data set [5] was “Non-Toxic”. For the same molecule, the inhibition entry in the data set on EPC is “Active”.
